The subject of assay [1] is ZR-75-1. Nature of the assay: Cytotoxicity against human ZR-75-1 cells after 72 hrs. It is filed as functional. The settings on record: ZR-75-1, 72 h, read-out: ED50 (the source's name). The procedure, abridged:
(§1)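 Cells in media with penicillin, streptomycin, fungizone and NaHCO3, pH 7.1–7.2. Compounds dissolved in DMSO (0.5% v/v final) and tested in triplicate at four concentrations (0.16–20 μg/ml). Incubation 72 h at 37° under 5% CO2. Cells fixed in cold 50% TCA and stained with sulforhodamine B. Bound dye solubilized in 10 mM Tris base, OD read at 515 nm. ED50 taken from averaged % of DMSO-only controls.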

Assay [2] can be described thus: Cytotoxicity against human multidrug-resistant KBV1 cells in absence of vinblastine after 72 hrs. It is filed as functional. The settings on record: KB-V1, 72 h, read-out: ED50 (the source's name). The gist of the method: as §1
Assay [3] concerns LNCaP. Put plainly: Cytotoxicity against human LNCAP cells after 72 hrs. Type of assay: functional. Conditions: read-out: ED50 (the source's name). The gist of the method:
as §1

Assay [4] in a line: Cytotoxicity against human U373 cells after 96 hrs. It is filed as functional, U-373MG ATCC. Conditions: U373 MG, read-out: ED50 (the source's name). The gist of the method:
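U373 cells grown in medium without fungizone. Treated in triplicate with four concentrations (0.16–20 μg/ml), DMSO 0.5% v/v final. Incubation 96 h at 37° under 5% CO2. Sulforhodamine B protein stain after cold 50% TCA fixation, OD 515 nm. ED50 derived from averaged % of DMSO-only controls.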

The test system of assay [5] is Col2. Put plainly: Cytotoxicity against human Col2 cells after 72 hrs. Type of assay: functional. The settings on record: Col2, 72 h, read-out: ED50 (the source's name). The gist of the method:
as §1

Assay [6] is described as follows: Cytotoxicity against human multidrug-resistant KBV1 cells in presence of vinblastine after 72 hrs. It is filed as functional. Conditions: KB-V1, 72 h, read-out: ED50 (the source's name).
Assay [7] has as its system KB. Put plainly: Cytotoxicity against human KB cells after 72 hrs. Type of assay: functional. Conditions: read-out: ED50 (the source's name). The procedure, abridged:
as §1

The nature of assay [8]: Cytotoxicity against human BC1 cells after 72 hrs. Type of assay: functional. Conditions: BC1, 72 h, read-out: ED50 (the source's name). The procedure, abridged: as §1
Assay [9] has as its system SK-MEL-2. Nature of the assay: Cytotoxicity against human SK-MEL-2 cells after 72 hrs. Conditions: SK-MEL-2, 72 h, read-out: ED50 (the source's name). It is filed as functional. The gist of the method: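 MEL-2 cells kept in a closed container. Treated in triplicate at four concentrations (0.16–20 μg/ml), DMSO 0.5% v/v final. Incubation 72 h at 37° without CO2. Cells fixed with cold 50% TCA, stained with sulforhodamine B, dye solubilized in 10 mM Tris, OD 515 nm. ED50 derived from averaged % of DMSO-only controls.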

Assay [10] deals with Lu1. Put plainly: Cytotoxicity against human Lu1 cells after 72 hrs. Type of assay: functional. Conditions: Lu1, 72 h, read-out: ED50 (the source's name). The procedure, abridged:
as §1

Assay [11] relates to A-431. Put plainly: Cytotoxicity against human A431 cells after 72 hrs. It is filed as functional. The settings on record: A-431, 72 h, read-out: ED50 (the source's name). The procedure, abridged: as §1
The test system of assay [12] is P388. Put plainly: Cytotoxicity against mouse P388 cells after 48 hrs. Conditions: P388, 48 h, read-out: ED50 (the source's name). Type of assay: functional. The procedure, abridged: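 Murine P-388 cells grown in medium without fungizone. Treated in triplicate at four concentrations (0.16–20 μg/ml), DMSO 0.5% v/v final. Incubation 48 h at 37° under 5% CO2. Fixed with 20% TCA, stained with sulforhodamine B, Tris-solubilized OD read at 515 nm. ED50 derived from averaged % of DMSO-only controls.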

Assay [13] deals with HT-1080. Nature of the assay: Cytotoxicity against human HT1080 cells after 48 hrs. It is filed as functional. The settings on record: HT-1080, 48 h, read-out: ED50 (the source's name). The procedure, abridged: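 HT-1080 cells exposed in triplicate to four concentrations (0.16–20 μg/ml) of compound from DMSO stock (0.5% v/v final). Incubation 48 h at 37° under 5% CO2. Read-out by cold 50% TCA fixation, sulforhodamine B staining and Tris-solubilized OD at 515 nm. ED50 derived from averaged % of DMSO-only controls.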

This is an account of results in ChEMBL document CHEMBL1147378, “Further lupane lactones from Kokoona ochracea” (1993).

≈ marks a conversion by molar mass, not a printed value.

With `CC1(C)C(=O)CC[C@]2(C)[C@H]3CC[C@H]4[C@@H]5[C@H]6[C@@H](C[C@]5(C)CC[C@@]4(C)[C@]3(C)CC[C@@H]12)OC(=O)[C@@]6(O)CO` [OCHRACEOLIDE D], the EC50 in assay [1] was over 20 µg/mL; in [2] it was over 20 µg/mL; in assay [3], 15.5 µg/mL (≈ 31.8 µM); in assay [4], 3.9 µg/mL (≈ 8.01 µM); in assay [5], over 20 µg/mL; in assay [6], over 20 µg/mL. Also, the EC50 in assay [7] was over 20 µg/mL; in assay [8] it was over 20 µg/mL; in assay [9], over 20 µg/mL; in assay [10], over 20 µg/mL; in assay [11], 9.5 µg/mL (≈ 19.5 µM); in [12], over 5 µg/mL. Also, the EC50 in assay [13] worked out at 14.7 µg/mL (≈ 30.2 µM).

For `CC(=O)OC[C@]1(O)C(=O)O[C@@H]2C[C@]3(C)CC[C@]4(C)[C@@H](CC[C@@H]5[C@@]6(C)CCC(=O)C(C)(C)[C@@H]6CC[C@]54C)[C@@H]3[C@@H]21`, the EC50 in [1] was over 20 µg/mL; in assay [2], 14.6 µg/mL (≈ 27.6 µM); in [3] it was over 20 µg/mL; in assay [4], over 20 µg/mL; in assay [5] it was over 20 µg/mL; in assay [6], 11.7 µg/mL. Moreover, the EC50 is 16.7 µg/mL (≈ 31.6 µM) in assay [7]; over 20 µg/mL in assay [8]; 20 µg/mL (≈ 37.8 µM) in [9]; over 20 µg/mL in assay [10]; over 20 µg/mL in assay [11]; 4.6 µg/mL (≈ 8.7 µM) in assay [12]. Besides, in [13], the EC50 is over 20 µg/mL.

For the compound `C=C1C(=O)O[C@@H]2C[C@]3(CO)CC[C@]4(C)[C@@H](CC[C@@H]5[C@@]6(C)CCC(=O)C(C)(C)[C@@H]6CC[C@]54C)[C@@H]3[C@H]12` [OCHRACEOLIDE E], the EC50 was 18.8 µg/mL (≈ 40.1 µM) in assay [1]; over 20 µg/mL in assay [2]; over 20 µg/mL in [3]; 8.6 µg/mL (≈ 18.3 µM) in [4]; over 20 µg/mL in [5]; over 20 µg/mL in assay [6]. Besides, the EC50 was over 20 µg/mL in assay [7]; over 20 µg/mL in assay [8]; 11.9 µg/mL (≈ 25.4 µM) in assay [9]; over 20 µg/mL in assay [10]; over 20 µg/mL in assay [11]; over 5 µg/mL in assay [12]. Moreover, in [13], the EC50 is 12.2 µg/mL (≈ 26 µM).

As to `CC(=O)OC[C@]1(OC(C)=O)C(=O)O[C@@H]2C[C@]3(C)CC[C@]4(C)[C@@H](CC[C@@H]5[C@@]6(C)CCC(=O)C(C)(C)[C@@H]6CC[C@]54C)[C@@H]3[C@@H]21`, the EC50 in [1] was 11.5 µg/mL (≈ 20.1 µM); in [2], 18.3 µg/mL (≈ 32.1 µM); in assay [3], over 20 µg/mL; in [4], over 20 µg/mL; in assay [5], over 20 µg/mL; in [6] it was 6.7 µg/mL. The EC50 in [7] is 16.8 µg/mL (≈ 29.4 µM); in assay [8], over 20 µg/mL; in assay [9], 6.2 µg/mL (≈ 10.9 µM); in [10] it was over 20 µg/mL; in assay [11], over 20 µg/mL; in assay [12], 4.8 µg/mL (≈ 8.41 µM). The EC50 in assay [13] is over 20 µg/mL.
